In the library only some 1.4% were active in any assay of this set; here they are far more common.
GASC-1 inh – inhibitors of human GASC-1 (JMJD2C) demethylase | Q9H3R0 | GST-JMJD2C(1-420) H3K9me3 demethylation, DELFIA europium | inhibition, % at 2.35 µM | 330,000 tested, 0.069% active;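 active means more than half of a compound's replicate wells show inhibition beyond 50%, single wells judged on their own value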;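 further: signal counts dimethyl H3K9 product captured on neutravidin plate; 0% = median of DMSO wells and 100% = 0.3 times that DMSO median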
Target sequence (Q9H3R0 1-420 limits assumed): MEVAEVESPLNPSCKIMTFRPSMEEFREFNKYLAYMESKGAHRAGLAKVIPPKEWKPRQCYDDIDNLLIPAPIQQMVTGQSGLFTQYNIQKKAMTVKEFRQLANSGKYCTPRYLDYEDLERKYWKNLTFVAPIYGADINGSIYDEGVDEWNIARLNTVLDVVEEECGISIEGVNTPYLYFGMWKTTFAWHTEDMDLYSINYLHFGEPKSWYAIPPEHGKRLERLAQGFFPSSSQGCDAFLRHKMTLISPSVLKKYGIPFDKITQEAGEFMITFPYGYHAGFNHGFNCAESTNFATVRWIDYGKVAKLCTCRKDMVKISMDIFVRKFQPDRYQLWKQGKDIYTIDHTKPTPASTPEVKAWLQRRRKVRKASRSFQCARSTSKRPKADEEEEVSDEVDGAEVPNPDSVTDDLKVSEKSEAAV
SUMO Mot1 rescue – blocks SUMOylation pathway, rescuing yeast Mot1-301 growth. S. cerevisiae Mot1-301 growth rescue, ATP luminescence, 38.5C; percent above DMSO median, 100 means doubled. growth rescue, % at 18.8 µM. 320,000 tested, 1% active. AID 2716;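 active means every valid replicate shows activation above 250% relative to neutral control wells; inactive means the rest, any valid replicate at or below 250%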;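 further: OY570 slx delta 5 strain wells were the positive control but not used for scaling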
T cell modulator – T cell immune modulation candidate | 2C CD8+ T cell-vesicle binding, flow cytometry; stronger effect = lower value | response (vesicle binding), % at 7 µM | 330,000 tested, 0.068% active | AID 2052;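 active means response, share of CD8 T cells binding vesicles, and their 90th percentile fluorescence all below set limits, cut at about 80% in these data, passing the limit was not always enough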;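 further: values below 100% mean blocked vesicle binding to the CD8+ T cells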
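Test system: purified 2C TCR transgenic mouse naive CD8+ T cells. Probe or stimulus: QL9-peptide-loaded Drosophila micro-vesicles bearing Ld, ICAM-1 and B7-1. Incubation: binding step 1.5 h, 37 °C, antibody labelling 20 min, ice. Measured by: flow cytometry of vesicle-bound cells.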
HIF act – HIF pathway transcriptional activation | U2OS HRE-luciferase reporter, luminescence; normalized: DMSO 0%, desferrioxamine 100% | activation, % at 7.5 µM (by protocol) | 300,000 tested, 0.32% active;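 active means mean activation of at least 10% of the iron chelator positive control signal, with at least half of replicates also reaching 10%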
An asterisk follows results filed as active; i = inactive; ? = inconclusive; · = not tested or not shown; + = active, no number.

SMILES	GASC-1 inh	SUMO Mot1 rescue	T cell modulator	HIF act
CCCN1C(=O)c2ccc(C(=O)Nc3cc(C)ccc3O)cc2C1=O	57*	-10	761	6
c1ccc2c(NCCc3c[nH]c4ccccc34)c3ccccc3nc2c1	-6	-12	104	13*
CCCN1CCN(CCCNC(=O)Cn2nc(C)n3c(cc4cc(F)ccc43)c2=O)CC1	0	129	341	0
CC(=O)Nc1ccc2nc(NC(=O)COc3ccccc3Cl)sc2c1	-2	-17	307	2
O=C(C[n+]1ccccc1)Nc1ccccc1C(F)(F)F	1	38	217	-1
CCOC(=O)C(C)(C)Sc1nc2c(cnn2-c2ccc(F)cc2)c(=O)[nH]1	-22	178	939	0
CC(=O)Nc1ccc(S(=O)(=O)NCc2nc(-c3cccc(C)c3)no2)cc1	-20	36	365	-1
COc1ccccc1N(CC(=O)N/N=C/c1c(O)ccc2ccccc12)S(C)(=O)=O	10	19	309	11*
CCOC(=O)c1ccc2c(c1)n(CC)c(/C=C/N(C)c1ccccc1)[n+]2CC	-7	0	270	0
O=C(c1ccc2ccccc2c1)N1CCN(c2ccc(C(F)(F)F)cn2)CC1	-11	316*	216	0
O=C(c1ccc(COc2ccc(Cl)cc2)o1)N1CCN(Cc2ccc3c(c2)OCO3)CC1	-1	402*	460	0
COc1ccc2c(c1)cc(C(=O)N[C@H](C(=O)N1CCC(C(=O)O)CC1)C(C)C)n2C	-1	12	338	-1
O=C(N/N=C(\c1ccccc1)c1ccccn1)c1ccccc1Cl	16	-7	115	47*
Nc1nn2c(-c3ccccc3)cc(=O)[nH]c2c1N=Nc1ccc(O)cc1	51*	15	237	0
CCOC(=O)c1csc(NC(=O)c2ccc3c(c2)OCCO3)n1	-12	-17	486	2
COc1ccc(S(=O)(=O)N(C(=O)c2ccncc2)c2ccc(OC(=O)c3ccncc3)cc2)cc1	-6	309*	213	0
O=S(=O)(NCCc1ccccc1)c1ccc(Br)cc1	-10	-19	251	0
CN1C(C(=O)NCc2cccc(C(F)(F)F)c2)CC2Cn3c(nc4cc(Cl)c(Cl)cc43)C21 (centres undefined)	-13	277*	168	-1
CCC(=O)NC(c1cccs1)c1ccc2cccnc2c1O (centres undefined)	-5	-17	102	196*
CCn1cc(C(=O)O)c(=O)c2cc(F)c(N/N=C/c3ccccc3[N+](=O)[O-])cc21	-6	669*	289	0
O=C(CCN1CCN(Cc2ccccc2)CC1)Nc1ccccc1Cl	2	327*	537	0
Cc1cccc(CN2CCC(Oc3ccc(C(=O)N4CCCC4)cc3)CC2)n1	66*	366	326	0
CSc1ccccc1NC(=O)CN(C)C(=O)C1CCN(C(=O)Nc2ccccc2)CC1	?	-23	157	-29
c1ccc(N2CCN(c3nc(-c4cccs4)nc4ccccc34)CC2)cc1	0	825*	188	0
COc1ccc(Cl)cc1NC(=O)CN1CCN(Cc2ccccc2)CC1	4	-2	253	-2
SMILES	GASC-1 inh	SUMO Mot1 rescue	T cell modulator	HIF act
CCOC(CNC(=O)CN1C(=O)COc2ccc(S(=O)(=O)N3CCCC3)cc21)OCC	0	·	596	0
COc1ccc(-c2noc(COC(=O)c3ccco3)n2)cc1OC	0	-7	505	·
COc1ccc(-n2nnnc2S(=O)(=O)CC(=O)N2CCCCC2)cc1	·	486*	162	·
CCc1ccc([C@@H]2CC=C(C(=O)O)[C@H](c3ccccc3F)N2S(=O)(=O)c2ccc(C)cc2)cc1	0	302*	670	·
O=C(CSC1=NCCS1)Nc1nc2ccccc2s1	12	8	610	2
Clc1cccc(Cl)c1CSc1nnc(CN2CCOCC2)n1-c1ccccc1	11	3	469	-1
Cc1ccc(S(=O)(=O)N2CCC(C(=O)Nc3cc(C(F)(F)F)ccc3N3CCOCC3)CC2)cc1C	-12	-5	48*	1
CN(C)/C=C/C(=O)c1ccc(Br)cc1	0	9	137	0
O=C(c1ccc(OC2CCN(Cc3ccc(F)cc3)CC2)cc1)N1CCCC1	4	75	182	53*
Cc1oc(-c2ccc(Cl)cc2)cc1C(=O)/C(C#N)=C/Nc1cccc(OC(F)(F)F)c1	2	0	i	43*
CC(OC(=O)C1CCN(c2ccc(C(F)(F)F)cn2)CC1)C(=O)Nc1cccc([N+](=O)[O-])c1 (centres undefined)	-1	6	147	·
O=C(Nc1nc(-c2ccccn2)cs1)c1ccc(S(=O)(=O)N2CCCCC2)cc1	51	-20	312	16*
OCc1ccc(N=Nc2ccccc2)cc1	-1	14	913	10*
CC(C)CC(NC(=O)c1ccc(Cl)cc1Cl)C(=O)O (centres undefined)	0	271*	0	0
CC(C)CC(NC(=O)c1ccccc1NC(=O)c1ccccc1)C(=O)O (centres undefined)	3	-8	0	369*
Cc1ccc(C)n1-c1ccccc1N	4	-3	349	-2
CCOC(=O)/C(=N/Nc1ccccc1)Sc1nnnn1-c1ccc(C)cc1	4	-10	545	0
S=c1[nH]nc(-c2cc(-c3ccccc3)n[nH]2)n1/N=C/c1ccccc1	-6	164	185	0
O=C(CCCNC(=O)/C(=C/c1ccc(Br)cc1)NC(=O)c1ccccc1)OCc1ccccc1	14	-7	223	0
CCNCC(=O)N1c2ccccc2CCc2ccc(NC(=O)OCC)cc21	0	293*	184	0
N#CCc1cc2ccc3cccc4ccc(c1)c2c34	-3	134	364	-1
Cn1nc(NC(=O)CC23CC4CC(CC(C4)C2)C3)c2c(F)cccc21	1	-4	606	0
CNC(=O)NC(=O)CSc1nnc(-c2ccco2)n1Cc1ccccc1	7	-9	203	2
N#Cc1c(-c2cccnc2)cc(-c2ccccc2)nc1N	0	0	230	-1
O=C(NCc1cccs1)Nc1cc(Cl)ccc1Cl	-2	-4	209	0
SMILES	GASC-1 inh	SUMO Mot1 rescue	T cell modulator	HIF act
O=C1CC[C@@H](C(=O)O)N1	·	322	500	·
O=C(Cn1cccc1C(=O)c1ccccc1)NCCc1ccc(Cl)cc1	1	314*	476	1
CC1=C(C(=O)Nc2ccc(C)cc2C)C(c2ccc(Cl)cc2)n2nc(C(=O)OC(C)C)nc2N1 (centres undefined)	14	655*	132	0
COc1cc(C(=O)OCC(=O)NC(=O)C2CCCCC2)ccc1OC(F)F	-4	·	222	0
COc1ccc(CN(C)CC(=O)Nc2ccc(SC(F)F)cc2)cc1OC	3	-16	109	57*
Cc1cnc(NC(=O)COc2cccc3c2OC(C)(C)C3)s1	-5	255*	214	0
O=C(NCCCl)C1Cc2c(ccc3ccccc23)O1 (centres undefined)	21	+	176	0
Cc1ccc(C(=O)N/N=C/c2cc(Br)ccc2O)cn1	1	8	492	16*
